Results published in ChEMBL document CHEMBL1147925, “First pharmacophore-based identification of androgen receptor down-regulating agents: discovery of potent anti-prostate cancer agents” (Bioorg Med Chem, 2007).

Experiments:
LNCaP [1] = assay: Growth inhibition of human LNCaP cells after 5 days by MTT colorimetric assay; settings: 120 h
LNCaP [2] = assay: Decrease in androgen receptor protein expression in LNCaP cells by Western blotting; assay type: functional, cell-based; settings: Homo sapiens
How it was run: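 Whole-cell lysates were made in 0.1M Tris/0.5% Triton X-100 with protease inhibitor, and protein was measured by Bradford. Samples were run on 10% SDS-PAGE and immunoblotted with anti-AR monoclonal AR441 (1:500), HRP secondary and ECL. Signal was normalized to β-actin, and EC50 was taken from dose-response curves.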

Compound O=c1cc(CO)oc(C(Nc2ccccc2)c2ccccc2)c1O (centres undefined) has an IC50 (LNCaP [1]) of 20.9 µM and an EC50 (LNCaP [2]) of 212 µM.

Work on CCOC(=O)c1ccccc1OC(=O)Oc1ccccc1C(=O)OCC yielded an IC50 (LNCaP [1]) of 4.5 µM and an EC50 (LNCaP [2]) of 65.5 µM.

Cc1ccc(S(=O)(=O)Nc2ccc(C)cc2[N+](=O)[O-])cc1 was tested, and the IC50 (LNCaP [1]) was 39.8 µM and the EC50 (LNCaP [2]) was 76 µM.

In the case of CSc1ccc(OS(=O)(=O)c2cccc3nsnc23)cc1, the IC50 (LNCaP [1]) is reported as > 50 µM and the EC50 (LNCaP [2]) is reported as 17.5 µM.

With CCN(CCO)C(C(=O)c1ccc(Cl)cc1)c1ccc(Cl)cc1 (centres undefined) the IC50 (LNCaP [1]) was 8.31 µM and the EC50 (LNCaP [2]) was 39.5 µM.

O=C(CNCCCc1ccccc1)c1ccc(O)c(O)c1 showed an IC50 (LNCaP [1]) of 26.9 µM and an EC50 (LNCaP [2]) of 43.5 µM.

Compound COc1cc(/C=C/C(=O)CC(=O)/C=C/c2ccc(O)c(OC)c2)ccc1O [CURCUMIN] has an EC50 (LNCaP [2]) of 35 µM.

O=C(O)c1ccccc1Nc1cccc(C(F)(F)F)c1 [FLUFENAMIC ACID] was tested, and the EC50 (LNCaP [2]) was 200 µM.
